# Assay results from ChEMBL document CHEMBL2375220, “Bispyrimidines as potent histamine H(4) receptor ligands: delineation of structure-activity relationships and detailed H(4) receptor binding mode” (J Med Chem, 2013).
# How the values were obtained:
# [1] = Half life in human liver microsomes; assay type: ADME, Microsome
# [2] = Aqueous solubility of the compound at pH 6.8 by automated polarized light microscopy analysis; assay type: physicochemical
# How it was run: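 Aqueous solubility at pH 6.8, measured by precipitation from DMSO solution and reported in μg/mL.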
# Histamine H4 receptor [3] = molecular target: T1, Histamine H4 receptor (Homo sapiens, UniProt Q9H3N8); experiment: Displacement of [3H]histamine displacement from human recombinant histamine H4 receptor expressed in […] cells after 45 mins; assay type: cell-based, SK-N-MC
# [4] = Half life in mouse liver microsomes; assay type: ADME, Microsome
# Histamine H4 receptor [5] = molecular target: T1, Histamine H4 receptor; experiment: Displacement of [3H]histamine displacement from human histamine H4 receptor expressed in […] cells after 60 mins; assay type: cell-based, SK-N-MC
# How it was run: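 Affinity at the human H4 receptor, from displacement of [3H]histamine binding. Reported as pKi, the mean ± SEM of at least three independent determinations.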
# T1 sequence (Q9H3N8 whole entry): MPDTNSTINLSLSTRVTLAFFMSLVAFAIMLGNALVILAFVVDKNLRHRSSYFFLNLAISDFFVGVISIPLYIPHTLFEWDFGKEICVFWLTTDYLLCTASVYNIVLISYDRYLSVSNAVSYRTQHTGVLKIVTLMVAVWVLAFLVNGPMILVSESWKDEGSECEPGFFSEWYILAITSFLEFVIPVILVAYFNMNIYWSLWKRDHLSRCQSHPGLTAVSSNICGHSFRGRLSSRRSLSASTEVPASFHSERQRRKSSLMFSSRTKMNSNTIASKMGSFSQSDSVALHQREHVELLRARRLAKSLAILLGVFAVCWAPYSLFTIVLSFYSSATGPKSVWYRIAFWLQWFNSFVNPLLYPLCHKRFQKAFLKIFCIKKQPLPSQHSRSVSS
structure (smiles),measurement,setting,value
CC(C)CNc1cc(N2CCN(C)CC2)nc(N)n1,half-life,[1],> 120 min
same,solubility,[2],> 64 µg/mL
same,Ki,Histamine H4 receptor [3],3.16 nM
same,half-life,[4],4 min
CC(C)CNc1cc(NCCNc2cc(-c3ccccc3)nc(N)n2)ncn1,Ki,Histamine H4 receptor [5],501 nM
CC(C)CNc1cc(N(C)CCNc2ccnc(N)n2)nc(N)n1,half-life,[1],101 min
same,Ki,Histamine H4 receptor [5],39.8 nM
same,solubility,[2],> 84 µg/mL
same,half-life,[4],23 min
CC(C)CCc1cc(N(C)CCNc2ccnc(N)n2)nc(N)n1,half-life,[1],82 min
same,Ki,Histamine H4 receptor [5],10 nM
same,solubility,[2],> 83 µg/mL
same,half-life,[4],8 min
CC(C)CNc1nccc(NCCN(C)c2cc(-c3ccccc3)nc(N)n2)n1,Ki,Histamine H4 receptor [5],31.6 nM
CN(CCNc1cc(-c2ccccc2)nc(N)n1)c1ccnc(N)n1,Ki,Histamine H4 receptor [5],79.4 nM
Nc1nccc(NCCNC(=O)c2cc3ccccc3[nH]2)n1,Ki,Histamine H4 receptor [5],1260 nM
Nc1nccc(NCCNC(=O)c2cc3cc(Cl)ccc3[nH]2)n1,Ki,Histamine H4 receptor [5],316 nM
CN(CCNc1ccnc(N)n1)C(=O)c1cc2cc(Cl)ccc2[nH]1,Ki,Histamine H4 receptor [5],3160 nM
CN(CCNc1ccnc(N)n1)C(=O)c1cc2ccccc2[nH]1,Ki,Histamine H4 receptor [5],10000 nM
Nc1nccc(NCCNc2ccnc(N)n2)n1,Ki,Histamine H4 receptor [5],794 nM
CC(C)CNc1cc(NCCNc2ccnc(N)n2)nc(N)n1,Ki,Histamine H4 receptor [5],79.4 nM
CC(C)CCc1cc(NCCNc2ccnc(N)n2)nc(N)n1,half-life,[1],> 120 min
same,Ki,Histamine H4 receptor [5],25.1 nM
same,solubility,[2],> 79 µg/mL
same,half-life,[4],18 min
Nc1nccc(NCCNc2cc(-c3cccc(Cl)c3)nc(N)n2)n1,half-life,[1],51 min
same,Ki,Histamine H4 receptor [5],6.31 nM
same,solubility,[2],> 76 µg/mL
same,half-life,[4],9 min
Nc1nc(NCCNc2cc(-c3ccccc3)nc(N)n2)cc(-c2ccccc2)n1,Ki,Histamine H4 receptor [5],1000 nM
CC(C)CCc1cc(NCCNc2cc(-c3ccccc3)nc(N)n2)nc(N)n1,Ki,Histamine H4 receptor [5],398 nM
CC(C)CNc1cc(NCCNc2cc(-c3ccccc3)nc(N)n2)nc(N)n1,Ki,Histamine H4 receptor [5],3160 nM
Nc1nc(NCCNc2ccncn2)cc(-c2ccccc2)n1,Ki,Histamine H4 receptor [5],2000 nM
Cc1nccc(NCCNc2cc(-c3ccccc3)nc(N)n2)n1,Ki,Histamine H4 receptor [5],39.8 nM
Nc1nc(Cl)cc(NCCNc2cc(-c3ccccc3)nc(N)n2)n1,Ki,Histamine H4 receptor [5],2510 nM
CC(C)CCc1cc(NCCNc2cc(Cl)nc(N)n2)nc(N)n1,Ki,Histamine H4 receptor [5],631 nM
CC(C)CNc1nc(NCCNc2ccnc(N)n2)cc(-c2ccccc2)n1,Ki,Histamine H4 receptor [5],1260 nM
CC(C)CNc1nccc(NCCNc2cc(-c3ccccc3)nc(N)n2)n1,Ki,Histamine H4 receptor [5],79.4 nM
CC(C)CNc1nccc(NCCNc2cc(-c3cccc(Cl)c3)nc(N)n2)n1,Ki,Histamine H4 receptor [5],50.1 nM
CC(C)CNc1nccc(NCCNc2ccnc(N)n2)n1,Ki,Histamine H4 receptor [5],79.4 nM
CC(C)CNc1cc(NCCNc2ccnc(N)n2)ncn1,Ki,Histamine H4 receptor [5],1000 nM
CN(CCNc1ccnc(N)n1)c1cc(-c2ccccc2)nc(N)n1,Ki,Histamine H4 receptor [5],10 nM
CC(C)CNc1nccc(NCCN(C)c2cc(-c3cccc(Cl)c3)nc(N)n2)n1,Ki,Histamine H4 receptor [5],50.1 nM
CC(C)CCc1cc(N2CCN(C)CC2)nc(N)n1,half-life,[1],61 min
same,solubility,[2],> 62 µg/mL
same,Ki,Histamine H4 receptor [3],3.16 nM
same,half-life,[4],< 2 min
Nc1nccc(NCCNc2cc(-c3ccccc3)nc(N)n2)n1,Ki,Histamine H4 receptor [3],7.94 nM
CN1CCN(c2cc(-c3ccccc3)nc(N)n2)CC1,half-life,[1],43 min
same,solubility,[2],61 µg/mL
same,Ki,Histamine H4 receptor [3],7.94 nM
same,half-life,[4],4 min
CN1CCN(c2cc(-c3ccc(Cl)cc3)nc(N)n2)CC1,Ki,Histamine H4 receptor [3],3.16 nM
CN1CCN(C(=O)c2cc3cc(Cl)ccc3[nH]2)CC1 [JNJ-7777120],half-life,[1],> 45 min
same,solubility,[2],58 µg/mL
same,half-life,[4],2 min
